The values that follow come from ChEMBL document CHEMBL1681705, “Optimisation of ITK inhibitors through successive iterative design cycles” (Bioorg Med Chem Lett, 2011).

Assay [1] has as its target Vascular endothelial growth factor receptor 2 (Homo sapiens) (UniProt P35968). Kind of assay: Inhibition of KDR at 1 uM; values are per cent of control.
Assay [2] deals with Proto-oncogene tyrosine-protein kinase receptor Ret (Homo sapiens) (UniProt P07949). In words: Inhibition of Ret at 1 uM; values are per cent of control.
Assay [3] in a line: Inhibition of JNK2a2 at 0.1 uM. The conditions noted are these: values are per cent of control.
Assay [4] has as its target T1, Ephrin type-B receptor 1 (Homo sapiens) (UniProt P54762).
T1 sequence (whole entry): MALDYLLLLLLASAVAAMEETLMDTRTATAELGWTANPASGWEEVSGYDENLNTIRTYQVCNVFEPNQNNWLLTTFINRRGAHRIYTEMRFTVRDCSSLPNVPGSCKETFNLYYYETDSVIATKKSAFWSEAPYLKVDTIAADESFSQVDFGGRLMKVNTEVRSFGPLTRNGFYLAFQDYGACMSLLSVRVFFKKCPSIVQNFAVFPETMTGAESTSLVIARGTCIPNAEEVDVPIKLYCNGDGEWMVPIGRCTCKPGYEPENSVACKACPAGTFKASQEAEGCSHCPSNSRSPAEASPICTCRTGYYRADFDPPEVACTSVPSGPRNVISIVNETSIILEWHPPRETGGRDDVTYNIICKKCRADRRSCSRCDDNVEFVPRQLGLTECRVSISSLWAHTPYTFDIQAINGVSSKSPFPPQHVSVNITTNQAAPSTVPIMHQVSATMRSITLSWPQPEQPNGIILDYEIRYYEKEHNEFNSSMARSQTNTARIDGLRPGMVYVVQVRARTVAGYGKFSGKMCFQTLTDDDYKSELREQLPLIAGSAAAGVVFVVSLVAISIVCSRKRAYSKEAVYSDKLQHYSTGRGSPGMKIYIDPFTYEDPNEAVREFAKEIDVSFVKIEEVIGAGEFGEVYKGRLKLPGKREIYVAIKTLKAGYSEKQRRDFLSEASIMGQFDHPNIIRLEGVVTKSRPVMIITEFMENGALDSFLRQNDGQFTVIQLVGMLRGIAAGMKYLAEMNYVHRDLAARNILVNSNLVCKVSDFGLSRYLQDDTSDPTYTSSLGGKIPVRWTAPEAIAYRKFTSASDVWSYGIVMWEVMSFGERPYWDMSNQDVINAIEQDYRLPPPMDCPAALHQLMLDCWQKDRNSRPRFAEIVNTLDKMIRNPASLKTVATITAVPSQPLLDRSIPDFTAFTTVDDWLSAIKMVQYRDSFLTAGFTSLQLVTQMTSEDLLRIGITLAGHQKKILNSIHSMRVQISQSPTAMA
In words: Inhibition of EphB1 at 0.1 uM; values are per cent of control.

Assay [5] addresses Tyrosine-protein kinase Lck (Homo sapiens) (UniProt P06239). In words: Inhibition of Lck at 1 uM. Summed up:
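Single-point screen within a 108-kinase selectivity panel. Each kinase was tested with inhibitor at 0.1 and 1.0 micromolar, and activity was recorded as percent inhibition.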

Assay [6] concerns the target T2, Serine/threonine-protein kinase TBK1 (Homo sapiens) (UniProt Q9UHD2).
T2 sequence (whole entry): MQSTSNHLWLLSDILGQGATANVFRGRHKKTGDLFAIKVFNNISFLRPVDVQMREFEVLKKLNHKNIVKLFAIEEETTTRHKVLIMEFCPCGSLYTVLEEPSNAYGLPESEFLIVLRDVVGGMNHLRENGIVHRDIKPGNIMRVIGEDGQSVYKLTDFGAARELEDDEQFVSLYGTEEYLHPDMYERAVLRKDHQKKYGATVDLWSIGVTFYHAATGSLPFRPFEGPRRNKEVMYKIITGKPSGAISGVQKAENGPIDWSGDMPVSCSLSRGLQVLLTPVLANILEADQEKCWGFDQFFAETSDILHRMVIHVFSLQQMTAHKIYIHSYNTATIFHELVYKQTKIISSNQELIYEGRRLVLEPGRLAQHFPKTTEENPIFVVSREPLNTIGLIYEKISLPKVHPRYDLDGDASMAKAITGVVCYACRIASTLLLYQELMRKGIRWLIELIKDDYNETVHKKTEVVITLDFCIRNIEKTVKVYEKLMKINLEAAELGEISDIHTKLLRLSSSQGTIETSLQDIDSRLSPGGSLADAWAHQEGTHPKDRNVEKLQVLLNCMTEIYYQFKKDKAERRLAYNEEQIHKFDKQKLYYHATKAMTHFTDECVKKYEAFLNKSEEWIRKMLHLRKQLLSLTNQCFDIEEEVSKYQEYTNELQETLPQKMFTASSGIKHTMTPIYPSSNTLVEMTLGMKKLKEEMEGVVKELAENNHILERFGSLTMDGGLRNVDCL
In words: Inhibition of TBK1 at 1 uM; values are per cent of control.

Assay [7] addresses Tyrosine-protein kinase Fer (Homo sapiens) (UniProt P16591). Kind of assay: Inhibition of Fer at 0.1 uM; values are per cent of control.
The target in assay [8] is Ribosomal protein S6 kinase alpha-4 (Homo sapiens) (UniProt O75676). Kind of assay: Inhibition of MSK2 at 0.1 uM; values are per cent of control.
Assay [9] addresses Fibroblast growth factor receptor 2 (Homo sapiens) (UniProt P21802). Kind of assay: Inhibition of FGFR2 at 1 uM; values are per cent of control.
The target in assay [10] is Calcium/calmodulin-dependent protein kinase type 1 (Homo sapiens) (UniProt Q14012). In words: Inhibition of CaMK1 at 1 uM; values are per cent of control.
In assay [11] the target is Tyrosine-protein kinase ABL1 (Homo sapiens) (UniProt P00519). Kind of assay: Inhibition of Abl at 0.1 uM; values are per cent of control.
The target in assay [12] is Serine/threonine-protein kinase PLK3 (Homo sapiens) (UniProt Q9H4B4). Kind of assay: Inhibition of Plk3 at 0.1 uM; values are per cent of control.
For assay [13], the target named is LIM domain kinase 1 (Homo sapiens) (UniProt P53667). In words: Inhibition of LIMK1 at 1 uM; values are per cent of control.
The target of assay [14] is ALK tyrosine kinase receptor (Homo sapiens) (UniProt Q9UM73). Kind of assay: Inhibition of ALK at 1 uM; values are per cent of control.
Sequence of ALK tyrosine kinase receptor (Homo sapiens) (Q9UM73 19-1620 limits assumed): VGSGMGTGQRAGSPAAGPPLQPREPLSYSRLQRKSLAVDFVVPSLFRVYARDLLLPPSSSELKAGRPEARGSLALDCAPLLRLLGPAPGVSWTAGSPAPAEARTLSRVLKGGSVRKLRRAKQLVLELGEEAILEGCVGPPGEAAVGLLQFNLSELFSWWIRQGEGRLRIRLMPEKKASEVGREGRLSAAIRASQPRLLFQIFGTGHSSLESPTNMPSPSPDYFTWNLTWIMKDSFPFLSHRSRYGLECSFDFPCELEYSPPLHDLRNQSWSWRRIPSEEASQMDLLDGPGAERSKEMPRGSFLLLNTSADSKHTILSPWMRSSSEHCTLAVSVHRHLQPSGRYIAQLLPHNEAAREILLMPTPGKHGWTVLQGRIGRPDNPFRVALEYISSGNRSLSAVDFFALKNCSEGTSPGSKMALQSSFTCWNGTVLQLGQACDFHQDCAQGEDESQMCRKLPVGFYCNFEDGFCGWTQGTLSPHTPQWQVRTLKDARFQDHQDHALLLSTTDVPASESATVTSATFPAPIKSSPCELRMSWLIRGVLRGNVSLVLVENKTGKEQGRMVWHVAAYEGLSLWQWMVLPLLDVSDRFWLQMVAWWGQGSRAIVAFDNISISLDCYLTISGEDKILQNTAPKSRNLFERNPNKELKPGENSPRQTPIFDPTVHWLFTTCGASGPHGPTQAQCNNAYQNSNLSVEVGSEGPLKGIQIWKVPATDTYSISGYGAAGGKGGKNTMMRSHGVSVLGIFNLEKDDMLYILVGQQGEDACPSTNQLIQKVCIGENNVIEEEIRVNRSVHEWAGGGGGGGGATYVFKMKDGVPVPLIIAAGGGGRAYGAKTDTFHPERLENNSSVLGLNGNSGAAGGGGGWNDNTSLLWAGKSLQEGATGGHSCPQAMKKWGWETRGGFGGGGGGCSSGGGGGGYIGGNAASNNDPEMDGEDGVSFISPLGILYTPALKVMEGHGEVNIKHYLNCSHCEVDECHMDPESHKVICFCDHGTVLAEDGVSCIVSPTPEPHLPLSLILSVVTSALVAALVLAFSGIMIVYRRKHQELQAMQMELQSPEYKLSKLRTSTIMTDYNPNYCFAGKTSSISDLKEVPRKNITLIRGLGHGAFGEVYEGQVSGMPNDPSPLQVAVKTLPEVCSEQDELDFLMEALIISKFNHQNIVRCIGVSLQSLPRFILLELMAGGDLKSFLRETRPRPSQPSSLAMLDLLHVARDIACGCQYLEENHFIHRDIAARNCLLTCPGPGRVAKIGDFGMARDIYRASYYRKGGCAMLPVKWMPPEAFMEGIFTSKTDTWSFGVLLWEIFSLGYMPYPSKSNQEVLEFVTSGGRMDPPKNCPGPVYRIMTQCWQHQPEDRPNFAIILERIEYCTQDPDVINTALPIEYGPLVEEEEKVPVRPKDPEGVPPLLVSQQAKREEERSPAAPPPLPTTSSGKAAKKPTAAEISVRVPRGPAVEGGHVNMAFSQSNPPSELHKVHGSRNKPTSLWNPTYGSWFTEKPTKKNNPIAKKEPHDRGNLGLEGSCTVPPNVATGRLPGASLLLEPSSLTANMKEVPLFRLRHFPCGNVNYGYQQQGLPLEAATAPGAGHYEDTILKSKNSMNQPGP

Sequence of Proto-oncogene tyrosine-protein kinase receptor Ret (Homo sapiens) (P07949 whole entry): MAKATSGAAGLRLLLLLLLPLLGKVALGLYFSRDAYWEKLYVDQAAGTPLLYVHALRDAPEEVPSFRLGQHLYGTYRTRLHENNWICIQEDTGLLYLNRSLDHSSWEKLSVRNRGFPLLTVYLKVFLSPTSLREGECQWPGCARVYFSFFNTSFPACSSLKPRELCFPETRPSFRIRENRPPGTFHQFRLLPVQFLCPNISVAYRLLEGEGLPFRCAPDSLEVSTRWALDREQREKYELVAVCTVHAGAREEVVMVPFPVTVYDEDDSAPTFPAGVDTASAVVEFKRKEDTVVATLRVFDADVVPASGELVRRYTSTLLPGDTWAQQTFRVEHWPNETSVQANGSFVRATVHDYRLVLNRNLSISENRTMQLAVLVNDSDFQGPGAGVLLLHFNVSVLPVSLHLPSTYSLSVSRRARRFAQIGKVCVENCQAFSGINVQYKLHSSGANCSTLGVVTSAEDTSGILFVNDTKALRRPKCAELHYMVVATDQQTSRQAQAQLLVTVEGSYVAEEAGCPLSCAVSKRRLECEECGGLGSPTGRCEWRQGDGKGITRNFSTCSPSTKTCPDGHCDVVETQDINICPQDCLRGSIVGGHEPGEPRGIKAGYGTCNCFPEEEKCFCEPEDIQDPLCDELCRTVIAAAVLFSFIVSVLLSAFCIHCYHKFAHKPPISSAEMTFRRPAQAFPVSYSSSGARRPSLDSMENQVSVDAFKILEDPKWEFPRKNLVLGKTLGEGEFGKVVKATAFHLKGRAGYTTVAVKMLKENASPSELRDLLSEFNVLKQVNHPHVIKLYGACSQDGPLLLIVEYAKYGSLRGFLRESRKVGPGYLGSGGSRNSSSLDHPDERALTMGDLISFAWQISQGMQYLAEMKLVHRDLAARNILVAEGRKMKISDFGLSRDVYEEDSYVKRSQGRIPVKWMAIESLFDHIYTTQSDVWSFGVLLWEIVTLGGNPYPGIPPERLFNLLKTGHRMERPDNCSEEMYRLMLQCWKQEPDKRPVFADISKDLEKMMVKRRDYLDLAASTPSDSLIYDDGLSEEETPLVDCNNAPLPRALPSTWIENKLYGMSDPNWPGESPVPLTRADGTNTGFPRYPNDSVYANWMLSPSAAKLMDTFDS
Sequence of Tyrosine-protein kinase ABL1 (Homo sapiens) (P00519 whole entry): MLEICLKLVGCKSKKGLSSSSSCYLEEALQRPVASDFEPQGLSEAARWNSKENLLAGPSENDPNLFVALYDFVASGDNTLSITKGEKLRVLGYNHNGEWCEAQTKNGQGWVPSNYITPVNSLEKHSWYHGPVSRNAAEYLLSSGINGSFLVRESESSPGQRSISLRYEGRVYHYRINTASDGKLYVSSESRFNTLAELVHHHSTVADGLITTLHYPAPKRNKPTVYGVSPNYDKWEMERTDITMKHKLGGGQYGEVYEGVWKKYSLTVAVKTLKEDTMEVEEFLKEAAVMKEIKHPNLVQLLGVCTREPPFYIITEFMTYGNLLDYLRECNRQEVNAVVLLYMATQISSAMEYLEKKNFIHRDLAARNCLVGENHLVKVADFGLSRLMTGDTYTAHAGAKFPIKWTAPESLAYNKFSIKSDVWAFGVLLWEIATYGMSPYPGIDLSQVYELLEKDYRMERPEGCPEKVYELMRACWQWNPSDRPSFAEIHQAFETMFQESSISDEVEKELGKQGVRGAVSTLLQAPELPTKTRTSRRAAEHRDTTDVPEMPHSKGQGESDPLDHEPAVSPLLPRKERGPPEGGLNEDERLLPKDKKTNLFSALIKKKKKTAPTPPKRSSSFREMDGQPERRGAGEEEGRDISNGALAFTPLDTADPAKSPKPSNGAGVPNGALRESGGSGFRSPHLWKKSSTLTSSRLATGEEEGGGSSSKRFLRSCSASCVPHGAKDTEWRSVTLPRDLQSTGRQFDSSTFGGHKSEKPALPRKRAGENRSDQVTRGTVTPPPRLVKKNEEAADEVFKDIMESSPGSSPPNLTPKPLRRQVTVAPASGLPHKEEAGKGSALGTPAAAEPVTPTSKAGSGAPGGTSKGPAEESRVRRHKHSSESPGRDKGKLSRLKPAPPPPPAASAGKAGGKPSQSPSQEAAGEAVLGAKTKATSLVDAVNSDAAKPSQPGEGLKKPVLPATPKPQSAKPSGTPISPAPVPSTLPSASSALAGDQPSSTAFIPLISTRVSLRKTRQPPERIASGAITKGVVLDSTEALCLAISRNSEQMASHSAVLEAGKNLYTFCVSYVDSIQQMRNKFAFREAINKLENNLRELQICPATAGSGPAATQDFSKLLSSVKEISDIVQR
Sequence of LIM domain kinase 1 (Homo sapiens) (P53667 whole entry, looked up, the tested form may be a part): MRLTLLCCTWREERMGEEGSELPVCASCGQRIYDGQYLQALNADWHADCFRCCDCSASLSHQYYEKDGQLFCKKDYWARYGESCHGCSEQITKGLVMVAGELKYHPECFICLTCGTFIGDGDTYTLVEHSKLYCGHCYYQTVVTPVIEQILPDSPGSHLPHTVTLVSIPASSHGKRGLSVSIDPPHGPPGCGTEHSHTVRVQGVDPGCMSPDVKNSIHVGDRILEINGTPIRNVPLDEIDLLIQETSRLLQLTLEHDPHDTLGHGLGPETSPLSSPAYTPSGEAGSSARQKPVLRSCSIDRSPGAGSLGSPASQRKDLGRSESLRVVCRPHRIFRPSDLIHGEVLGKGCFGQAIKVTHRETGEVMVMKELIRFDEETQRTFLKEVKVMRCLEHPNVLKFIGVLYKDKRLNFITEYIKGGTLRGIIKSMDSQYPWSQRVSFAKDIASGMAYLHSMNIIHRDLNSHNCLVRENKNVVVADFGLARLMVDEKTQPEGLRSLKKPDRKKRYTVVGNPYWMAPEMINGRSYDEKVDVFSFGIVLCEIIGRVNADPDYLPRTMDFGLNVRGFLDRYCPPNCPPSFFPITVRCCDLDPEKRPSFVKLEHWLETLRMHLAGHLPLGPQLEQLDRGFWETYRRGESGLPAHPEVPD
Sequence of Tyrosine-protein kinase Lck (Homo sapiens) (P06239 2-509 limits assumed): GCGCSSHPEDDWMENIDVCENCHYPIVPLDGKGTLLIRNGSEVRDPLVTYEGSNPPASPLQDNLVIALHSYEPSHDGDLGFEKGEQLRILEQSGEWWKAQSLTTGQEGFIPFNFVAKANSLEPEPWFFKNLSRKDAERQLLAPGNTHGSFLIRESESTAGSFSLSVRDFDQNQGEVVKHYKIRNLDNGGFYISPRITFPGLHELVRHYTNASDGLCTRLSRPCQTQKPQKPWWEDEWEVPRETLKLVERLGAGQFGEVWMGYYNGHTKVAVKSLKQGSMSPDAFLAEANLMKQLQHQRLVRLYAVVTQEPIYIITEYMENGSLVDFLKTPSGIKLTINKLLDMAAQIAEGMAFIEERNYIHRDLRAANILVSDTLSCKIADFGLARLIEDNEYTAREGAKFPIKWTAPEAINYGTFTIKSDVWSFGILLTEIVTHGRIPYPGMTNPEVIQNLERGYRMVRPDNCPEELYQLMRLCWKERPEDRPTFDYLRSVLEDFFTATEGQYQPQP

Take `Cc1ccc2cc(-c3n[nH]c4ccc(NC5CCNC5)cc34)[nH]c2c1` (stereo not drawn): the residual activity (in general, the signal under treatment as a percentage of the control signal) in [1] was found to be 5%; in assay [2], 3%; in assay [3], 103%; in [4], 29%; in assay [6], 2%; in [7] it was 5%. Further, the residual activity in assay [8] came to 39%; in assay [9], 1%; in assay [10], 24%; in assay [11], 3%; in [12] it was 106%; in assay [13], 4%. Moreover, the residual activity in [14] came to 5%. The inhibition (usually the drop in the measured response relative to a control, in per cent) in assay [5] amounted to 0%.
Turning to `Cc1ccc2cc(-c3n[nH]c4ccc(NC5CCN(Cc6ccccc6)CC5)cc34)[nH]c2c1`, the residual activity in assay [1] was 21%; in assay [2], -2%; in assay [3], 93%; in [4], 73%; in assay [6], 9%; in [7], 49%. Moreover, the residual activity in assay [8] turned out to be 106%; in assay [9], 4%; in [10], 78%; in assay [11], 18%; in [12], 103%; in [13], 73%. Also, in assay [14], the residual activity was determined as 4%. Besides, in assay [5], the inhibition was 9%.
